Experimental data from PMC4220649 (Blood Cancer Journal, 2014).
“And” between values parts separate entries of the source, which are not always exact repeats. Equal values may be shown once.

Columns and labels:
[1] = Urine pharmacokinetics of ixazomib; type: in vivo, human
20S proteasome = 20S proteasome (Homo sapiens, UniProt P28074); assay: Whole blood 20S proteasome activity; type: in vivo; settings: for Emax / Time to Emax: whole blood 20S; for Maximal 20S proteasome inhibition / Time of maximal 20S proteasome inhibition after administration: whole blood, MTD 2.34 mg/m^2
How it was run: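 Whole blood was sampled after IV bolus dosing (0.125–3.11 mg/m2) on cycle 1 days 1 and 15. 20S proteasome activity was measured by fluorogenic assay.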

[2] = day 1, IV 0.125 mg/m^2, n=1, individual value
[3] = day 1, IV 0.25 mg/m^2, n=1, individual value
[4] = day 1, IV 0.5 mg/m^2, n=1, individual value
[5] = day 1, IV 1 mg/m^2, n=1, individual value
[6] = day 15, IV 0.25 mg/m^2, n=1, individual value
[7] = day 15, IV 0.5 mg/m^2, n=1, individual value
[8] = day 15, IV 1 mg/m^2, n=1, individual value
[9] = day 15, IV 3.11 mg/m^2, n=2, individual values

For `CC(C)C[C@H](NC(=O)CNC(=O)c1cc(Cl)ccc1Cl)B(O)O` [ixazomib], the “Fraction of ixazomib excreted unchanged in urine” value ([1]; 25 patients, days 1 and 15, 0 to 4 h) was < 1 % of the administered dose, the CL renal ([1]; human, urine, intravenous) was < 8.5 mL/min and the “Dose dependence of maximal whole blood 20S proteasome inhibition” value (20S proteasome; 0.125–3.11 mg/m^2) was “dose-dependent increase”. For the same compound, the “AUE0–168 h” value (20S proteasome; area under 20S inhibition vs time curve, day 1, IV 1.4 mg/m^2, n=3, mean (±s.d.)) was 2000 (±1160) % inhibition/h, the Emax (20S proteasome; [2]) was 5.15 % inhibition and the “Time to Emax” value (20S proteasome; [2]) was 0.25 h. For the same compound, the Emax (20S proteasome; [3]) was 18.5 % inhibition, the “Time to Emax” value (20S proteasome; [3]) was 0.083 h and the Emax (20S proteasome; [4]) was 33.2 % inhibition. The “Time to Emax” value (20S proteasome; [4]) was 0.1 h, the Emax (20S proteasome; [5]) was 50.5 % inhibition and the “Time to Emax” value (20S proteasome; [5]) was 0.083 h. For the same compound, the Emax (20S proteasome; day 1, IV 1.4 mg/m^2, n=3, mean (±s.d.)) was 66.3 (±14.8) % inhibition, the “Time to Emax” value (20S proteasome; day 1, IV 1.4 mg/m^2, n=3, median (range)) was 0.117 (0.1–0.133) h and the Emax (20S proteasome; day 1, IV 1.76 mg/m^2, n=7, mean (±s.d.)) was 72.2 (±8.1) % inhibition. The “Time to Emax” value (20S proteasome; day 1, IV 1.76 mg/m^2, n=7, median (range)) was 0.083 (0.083–0.1) h, the Emax (20S proteasome; day 1, IV 2.34 mg/m^2, n=5, mean (±s.d.)) was 81.9 (±3.2) % inhibition and the “Time to Emax” value (20S proteasome; day 1, IV 2.34 mg/m^2, n=5, median (range)) was 0.083 (0.083–0.25) h. The Emax (20S proteasome; day 1, IV 3.11 mg/m^2, n=4, mean (±s.d.)) was 80.2 (±3.6) % inhibition, the “Time to Emax” value (20S proteasome; day 1, IV 3.11 mg/m^2, n=4, median (range)) was 0.109 (0.083–0.533) h and the Emax (20S proteasome; [6]) was 64.3 % inhibition. The “Time to Emax” value (20S proteasome; [6]) was 0.1 h, the Emax (20S proteasome; [7]) was 19.2 % inhibition and the “Time to Emax” value (20S proteasome; [7]) was 0.1 h. For the same compound, the Emax (20S proteasome; [8]) was 44.4 % inhibition, the “Time to Emax” value (20S proteasome; [8]) was 0.083 h and the Emax (20S proteasome; day 15, IV 1.4 mg/m^2, n=3, mean (±s.d.)) was 69.8 (±10.6) % inhibition. For the same compound, the “Time to Emax” value (20S proteasome; day 15, IV 1.4 mg/m^2, n=3, median (range)) was 0.083 (0.083–0.083) h, the Emax (20S proteasome; day 15, IV 1.76 mg/m^2, n=3, mean (±s.d.)) was 74.8 (±4.5) % inhibition and the “Time to Emax” value (20S proteasome; day 15, IV 1.76 mg/m^2, n=3, median (range)) was 0.083 (0.033–0.083) h. The Emax (20S proteasome; day 15, IV 2.34 mg/m^2, n=4, mean (±s.d.)) was 79.6 (±4.9) % inhibition, the “Time to Emax” value (20S proteasome; day 15, IV 2.34 mg/m^2, n=4, median (range)) was 0.167 (0.083–0.25) h and the Emax (20S proteasome; [9]) was 82.3 % inhibition and 85 % inhibition. For the same compound, the “Time to Emax” value (20S proteasome; [9]) was 0.083 h and 0.117 h, the “Maximal 20S proteasome inhibition” value (20S proteasome; day 1) was 82% and the “Time of maximal 20S proteasome inhibition after administration” value (20S proteasome; day 1) was 5 min. The “Maximal 20S proteasome inhibition” value (20S proteasome; day 15) was 80% and the “Time of maximal 20S proteasome inhibition after administration” value (20S proteasome; day 15) was 10 min.
